Assay results published in PMC12246158 (Scientific Reports, 2025).

How the values were obtained:
L. tropica promastigotes = test: Parasite counting method; format: cell-based; conditions: microscopic counting, 24, 48 and 72 h at 24 °C
Summary of the method: (§1)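 Promastigotes (L. major MRHO/IR/75/ER; L. tropica MRHO/IR/02/Mash10), grown in RPMI 1640 with 20% heat-inactivated FBS and pen-strep, were seeded at 1 × 10^6/mL in log phase. They were exposed to 3.12–1000 µM test compound (DMSO stock diluted in PBS) for 24, 48 and 72 h at 24 °C. Fixed parasites were counted daily in a Neubauer chamber at 400x. Triplicate; AmB 0.93 µM reference; repeated-measures ANOVA.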

L. major promastigotes = test: Parasite counting method; format: cell-based; conditions: microscopic counting, 24, 48 and 72 h at 24 °C
Summary of the method: as §1

[1] = test system: L. major intracellular amastigotes; test: Anti-intracellular amastigote activity in J774A.1 macrophages; format: cell-based, L. major (MRHO/IR/75/ER); conditions: Leishmania species not given
Summary of the method: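 SI = CC50/IC50. For amastigotes, J774A.1 cells (10^5/well) were seeded on coverslips for 24 h at 37 °C, 5% CO2, then infected with stationary-phase metacyclic promastigotes (10:1) for 24 h. Test compound 1.32–1000 µM was added for 72 h, then cells were methanol-fixed and Giemsa-stained; amastigotes per 100 macrophages were counted. […] Triplicates.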

Row | Structure (SMILES) | effect on promastigote count (in words) (L. tropica promastigotes) | effect on promastigote count (in words) (L. major promastigotes) | reduction of the number of amastigotes toward the untreated negative control [1]
1 | S=C(NN=Cc1ccc(Br)cc1)Nc1cccnc1 [Compound 5n, 2-(4-Bromobenzylidene)-N-(pyridin-3-yl)hydrazine-1-carbothioamide] | limited activity | limited activity | 20–25%
2 | O=[N+]([O-])NC(=S)NN=Cc1ccc(Br)cc1 [Compound 5j, 2-(4-Bromobenzylidene)-N-nitrohydrazine-1-carbothioamide] | mild effect | mild effect | 
3 | COc1ccc(C=NNC(=S)Nc2cccnc2)cc1OC [Compound 5o, 2-(3,4-Dimethoxybenzylidene)-N-(pyridin-3-yl)hydrazine-1-carbothioamide] | limited activity | limited activity | 20–25%
4 | CNC(=S)NN=Cc1ccc(Br)cc1 [Compound 5e, 2-(4-Bromobenzylidene)-N-methylhydrazine-1-carbothioamide] | significant reduction in promastigote count | significant reduction in promastigote count | 
5 | CNC(=S)NN=Cc1ccc(C)cc1 [Compound 5c, N-Methyl-2-(4-methylbenzylidene)hydrazine-1-carbothioamide] | mild | mild | 
6 | CNC(=S)NN=Cc1ccc(OC)c(OC)c1 [Compound 5a, 2-(3,4-Dimethoxybenzylidene)-N-methylhydrazine-1-carbothioamide] | significant reduction in promastigote count | significant reduction in promastigote count | 
7 | CNC(=S)NN=Cc1ccc([N+](=O)[O-])cc1 [Compound 5f, 2-(4-Nitrobenzylidene)-N-methylhydrazine-1-carbothioamide] | significant reduction in promastigote count | significant reduction in promastigote count | 
8 | CNC(=S)NN=Cc1ccc(O)c(OC)c1 [Compound 5b, 2-(4-Hydroxy-3-methoxybenzylidene)-N-methylhydrazine-1-carbothioamide] | significant reduction in promastigote count | significant reduction in promastigote count | 
9 | CNC(=S)NN=Cc1ccc(OC)cc1 [Compound 5g, N-Methyl-2-(4-methoxybenzylidene)hydrazine-1-carbothioamide] | significant reduction in promastigote count | significant reduction in promastigote count | 
